Active and inactive are the calls of the source. The rule behind the calls is not given here.
Key:
[1] = Inhibition of Hepatitis C virus genotype 1b Con1 NS5B Cdelta21 polymerase assessed as incorporation of [33P]-CTP into heteropolymer RNA template after 2 hrs; parameters: species or system Hepacivirus hominis; conditions: Con1, 2 h
Procedure, shortened: (§1)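 Each value is the mean of duplicate experiments run on two separate weighings of compound.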

Hepatitis C virus [2] = experiment: Antiviral activity against Hepatitis C virus genotype 1b Con1 infected in human HuH7 cells assessed as inhibition of viral RNA replication after 3 by real time PCR analysis; type: functional, organism-based, Hepacivirus hominis, Huh-7; procedure, shortened: as §1
[3] = Cytotoxicity against human HuH7 cells after 3 days by MTS assay; type: cell-based, Huh-7; procedure, shortened: as §1
Hepatitis C virus [4] = experiment: Ratio of IC50 for Hepatitis C virus genotype 1b Con1 NS5B Cdelta21 polymerase palm site 1 M414T mutant to IC50 for Hepatitis C virus genotype 1b Con1 NS5B Cdelta21 polymerase; parameters: species or system Hepacivirus hominis
Hepatitis C virus [5] = experiment: Ratio of IC50 for Hepatitis C virus genotype 1b Con1 NS5B Cdelta21 polymerase thumb site 1 P495L mutant to IC50 for Hepatitis C virus genotype 1b Con1 NS5B Cdelta21 polymerase; parameters: species or system Hepacivirus hominis
[6] = test system: Hepatitis C virus genotype 4; experiment: Inhibition of Hepatitis C virus genotype 4 NS5B Cdelta21 polymerase up to 10 uM
Hepatitis C virus [7] = experiment: Ratio of IC50 for Hepatitis C virus genotype 1b Con1 NS5B Cdelta21 polymerase palm site 2 C316N mutant to IC50 for Hepatitis C virus genotype 1b Con1 NS5B Cdelta21 polymerase; parameters: species or system Hepacivirus hominis
Hepacivirus hominis [8] = experiment: Ratio of IC50 for Hepatitis C virus subtype 1a H77 NS5B Cdelta21 polymerase to IC50 for Hepatitis C virus genotype 1b Con1 NS5B Cdelta21 polymerase
Hepatitis C virus [9] = experiment: Ratio of IC50 for Hepatitis C virus genotype 1b Con1 NS5B Cdelta21 polymerase palm site 2 C316Y mutant to IC50 for Hepatitis C virus genotype 1b Con1 NS5B Cdelta21 polymerase; parameters: species or system Hepacivirus hominis
Hepacivirus hominis [10] = experiment: Ratio of IC50 for Hepatitis C virus subtype 1b BK NS5B Cdelta21 polymerase to IC50 for Hepatitis C virus genotype 1b Con1 NS5B Cdelta21 polymerase
Hepatitis C virus [11] = experiment: Ratio of IC50 for Hepatitis C virus genotype 1b Con1 NS5B Cdelta21 polymerase palm site 1 G554D mutant to IC50 for Hepatitis C virus genotype 1b Con1 NS5B Cdelta21 polymerase; parameters: species or system Hepacivirus hominis
[12] = test system: Hepatitis C virus genotype 2; experiment: Inhibition of Hepatitis C virus genotype 2 NS5B Cdelta21 polymerase up to 10 uM
[13] = test system: Hepatitis C virus genotype 3; experiment: Inhibition of Hepatitis C virus genotype 3 NS5B Cdelta21 polymerase up to 10 uM
Hepatitis C virus [14] = experiment: Ratio of IC50 for Hepatitis C virus genotype 1b Con1 NS5B Cdelta21 polymerase thumb site 2 M423T mutant to IC50 for Hepatitis C virus genotype 1b Con1 NS5B Cdelta21 polymerase; parameters: species or system Hepacivirus hominis
[15] = Hepatitis C virus, Con1, Huh-7, read-out: EC50

Row | IC50 [1] [µM] | Structure (SMILES) | CC50 at 72 h [3] [µM] | also measured
1 | > 200 | CC(C)c1ccc(NC(=O)c2cccnc2O)c(N2CCN(c3cnccn3)CC2)c1 | – | –
2 | > 20 | CC(C)c1ccc(NC(=O)c2ccnc(NC(=O)C(C)(C)C)c2)c(N2CCN(c3cnccn3)CC2)c1 | – | –
3 | 46 | CC(C)c1ccc(NC(=O)c2cccc(O)n2)c(N2CCN(c3cnccn3)CC2)c1 | 17 | EC50 (Hepatitis C virus [2]; huh-7): ND(toxic)
4 | > 200 | C=C(C)c1ncccc1C(=O)Nc1ccc(C(C)C)cc1N1CCN(c2cnccn2)CC1 | – | –
5 | 3 | CC(C)c1ccc(NC(=O)c2cccnc2)c(N2CCN(c3cnccn3)CC2)c1 | 54 | EC50 (Hepatitis C virus [2]; [15]): 20 µM
6 | 15 | Cc1occc1C(=O)Nc1ccc(C(C)C)cc1N1CCN(c2cnccn2)CC1 | – | –
7 | 14 | Cc1ncoc1C(=O)Nc1ccc(C(C)C)cc1N1CCN(c2cnccn2)CC1 | – | –
8 | 2.2 | CC(C)c1ccc(NC(=O)c2cccnc2F)c(N2CCN(c3cnccn3)CC2)c1 | 17 | EC50 (Hepatitis C virus [2]; huh-7): ND(toxic)
9 | 6.7 | CC(C)c1ccc(NC(=O)c2cnc3ccccc3c2)c(N2CCN(c3cnccn3)CC2)c1 | 6 | EC50 (Hepatitis C virus [2]; [15]): 1.8 µM
10 | 5.6 | Cc1c(F)cc(C(=O)Nc2ccc(C(C)C)cc2N2CCN(c3cnccn3)CC2)cc1F | > 50 | EC50 (Hepatitis C virus [2]; [15]): > 50 µM
11 | > 20 | CC(C)c1ccc(NC(=O)c2ccccn2)c(N2CCN(c3cnccn3)CC2)c1 | – | –
12 | > 20 | CC(C)c1ccc(NC(=O)c2ccnnc2)c(N2CCN(c3cnccn3)CC2)c1 | – | –
13 | > 20 | CC(C)c1ccc(NC(=O)c2cncnc2)c(N2CCN(c3cnccn3)CC2)c1 | – | –
14 | > 20 | CC(C)c1ccc(NC(=O)c2ccc(C(F)(F)F)nc2)c(N2CCN(c3cnccn3)CC2)c1 | – | –
15 | > 20 | CC(C)c1ccc(NC(=O)c2cnc3[nH]ccc3c2)c(N2CCN(c3cnccn3)CC2)c1 | – | –
16 | > 20 | Cc1cnc(C(=O)Nc2ccc(C(C)C)cc2N2CCN(c3cnccn3)CC2)cn1 | – | –
17 | > 200 | CC(C)c1ccc(NC(=O)c2cccnc2-c2ccccc2)c(N2CCN(c3cnccn3)CC2)c1 | 15 | EC50 (Hepatitis C virus [2]; huh-7): ND(toxic)

Row | IC50 [1] [µM] | Structure (SMILES) | CC50 at 72 h [3] [µM] | also measured
18 | 2.3 | CC(C)c1ccc(NC(=O)c2cccnc2C(F)(F)F)c(N2CCN(c3cnccn3)CC2)c1 | 4.5 | EC50 (Hepatitis C virus [2]; huh-7): ND(toxic)
19 | 2.3 | CC(C)c1ccc(NC(=O)c2cccnc2)c(N2CCN(c3ncccn3)CC2)c1 | 37 | EC50 (Hepatitis C virus [2]; huh-7): ND(toxic)
20 | 2 | CC(C)c1ccc(NC(=O)c2cccnc2C2CC2)c(N2CCN(c3cnccn3)CC2)c1 | 21 | EC50 (Hepatitis C virus [2]; huh-7): ND(toxic)
21 | 0.58 | Cc1ncsc1C(=O)Nc1ccc(C(C)C)cc1N1CCN(c2cnccn2)CC1 | 25 | EC50 (Hepatitis C virus [2]; huh-7): ND(toxic)
22 | 14 | Cc1ccc(C(=O)Nc2ccc(C(C)C)cc2N2CCN(c3cnccn3)CC2)cn1 | 11 | EC50 (Hepatitis C virus [2]; huh-7): ND(toxic)
23 | 7 | CC(C)c1ccc(NC(=O)c2ccsc2)c(N2CCN(c3cnccn3)CC2)c1 | 28 | EC50 (Hepatitis C virus [2]; [15]): 6.5 µM
24 | 0.1 | Cc1ncccc1C(=O)Nc1ccc(C(C)C)cc1N1CCN(c2ccncn2)CC1 | 20 | EC50 (Hepatitis C virus [2]; [15]): 1.1 µM
25 | > 200 | Cc1n[nH]cc1C(=O)Nc1ccc(C(C)C)cc1N1CCN(c2cnccn2)CC1 | – | –
26 | 7.3 | CC(C)c1ccc(NC(=O)c2cccnc2)c(N2CCN(c3ccccn3)CC2)c1 | > 50 | EC50 (Hepatitis C virus [2]; [15]): > 50 µM
27 | 1 | CC(C)c1ccc(NC(=O)c2cccnc2N)c(N2CCN(c3cnccn3)CC2)c1 | 30 | EC50 (Hepatitis C virus [2]; huh-7): ND(toxic)
28 | 13 | Cc1oncc1C(=O)Nc1ccc(C(C)C)cc1N1CCN(c2cnccn2)CC1 | – | –
29 | > 200 | Cc1nocc1C(=O)Nc1ccc(C(C)C)cc1N1CCN(c2cnccn2)CC1 | – | –
30 | 0.54 | Cc1c(F)cc(F)cc1C(=O)Nc1ccc(C(C)C)cc1N1CCN(c2cnccn2)CC1 | 20 | EC50 (Hepatitis C virus [2]; huh-7): ND(toxic)
31 | > 20 | COc1ncccc1C(=O)Nc1ccc(C(C)C)cc1N1CCN(c2cnccn2)CC1 | – | –
32 | 2.3 | Cc1cncc(C(=O)Nc2ccc(C(C)C)cc2N2CCN(c3cnccn3)CC2)c1 | 13 | EC50 (Hepatitis C virus [2]; huh-7): ND(toxic)
33 | 54 | Cc1c(F)ccc(F)c1C(=O)Nc1ccc(C(C)C)cc1N1CCN(c2cnccn2)CC1 | 11 | EC50 (Hepatitis C virus [2]; huh-7): ND(toxic)
34 | > 20 | CC(C)c1ccc(NC(=O)c2cnccc2C(F)(F)F)c(N2CCN(c3cnccn3)CC2)c1 | – | –

Further lines, the molecule ahead of its results:

Row | Structure (SMILES) | IC50 [1] [µM] | CC50 at 72 h [3] [µM] | also measured
35 | O=C(Nc1ccc(C2CC2)cc1N1CCN(c2cnccn2)CC1)c1cccnc1 | 12 | – | –
36 | CC(C)c1ccc(NC(=O)c2cccnc2)c(N2CCN(S(C)(=O)=O)CC2)c1 | > 200 | – | –
37 | Cc1nc(N(C)C)sc1C(=O)Nc1ccc(C(C)C)cc1N1CCN(c2cnccn2)CC1 | 10 | > 10 | EC50 (Hepatitis C virus [2]; [15]): 6.9 µM
38 | O=C(Nc1ccc(Br)cc1N1CCN(c2cnccn2)CC1)c1cccnc1 | > 20 | – | –
39 | Cc1ccnc(N2CCN(c3cc(C(C)C)ccc3NC(=O)c3cccnc3)CC2)n1 | 1.5 | 14 | EC50 (Hepatitis C virus [2]; huh-7): ND(toxic)
40 | Cc1nccc(N2CCN(c3cc(C(C)C)ccc3NC(=O)c3cccnc3)CC2)n1 | 0.16 | 25 | EC50 (Hepatitis C virus [2]; huh-7): ND(toxic)
41 | CC(C)c1ccc(NC(=O)C2CCOC2)c(N2CCN(c3cnccn3)CC2)c1 (stereo not drawn) | 20 | – | –
42 | CCOC(=O)c1ccc(NC(=O)c2cccnc2)c(N2CCN(c3cnccn3)CC2)c1 | > 5 | – | –
43 | CC(C)c1ccc(NC(=O)C2CCCNC2)c(N2CCN(c3cnccn3)CC2)c1 (stereo not drawn) | > 200 | – | –
44 | Cc1csc(N2CCN(c3cc(C(C)C)ccc3NC(=O)c3cccnc3)CC2)n1 | 3.9 | 27 | EC50 (Hepatitis C virus [2]; [15]): 6 µM
45 | CNCC(=O)N1CCN(c2cc(C(C)C)ccc2NC(=O)c2cccnc2)CC1 | > 200 | – | –
46 | CC(C)c1ccc(NC(=O)c2cccnc2)c(N2CCN(c3ccncn3)CC2)c1 | 0.56 | 27 | EC50 (Hepatitis C virus [2]; huh-7): ND(toxic)
47 | CC(C)c1ccc(NC(=O)c2cccnc2)c(N2CCN(C(=O)Nc3ccccc3)CC2)c1 | > 100 | – | –
48 | Cc1cnc(N2CCN(c3cc(C(C)C)ccc3NC(=O)c3cccnc3)CC2)s1 | 15 | – | –
49 | CC(C)c1ccc(NC(=O)C2CCOCC2)c(N2CCN(c3cnccn3)CC2)c1 | > 20 | – | –
50 | CC(C)(C)CC[C@@]1(C)CC(C2=NS(=O)(=O)c3cc(NS(C)(=O)=O)ccc3N2)=C(O)c2ccccc21 | – | – | Ratio IC50 (Hepatitis C virus [4]): 1; Ratio IC50 (Hepatitis C virus [5]): 1; inhibition [6]: inactive; Ratio IC50 (Hepatitis C virus [7]): 1; Ratio IC50 (Hepacivirus hominis [8]): 1; Ratio IC50 (Hepatitis C virus [9]): 3; Ratio IC50 (Hepacivirus hominis [10]): 1; Ratio IC50 (Hepatitis C virus [11]): 100; inhibition [12]: inactive; inhibition [13]: inactive; Ratio IC50 (Hepatitis C virus [14]): 1
51 | CC(C)c1ccc(NC(=O)c2cccnc2)c(N2CCN(c3nsc(Cl)n3)CC2)c1 | 5 | > 10 | EC50 (Hepatitis C virus [2]; [15]): > 10 µM
52 | Cc1nc(Br)sc1C(=O)Nc1ccc(C(C)C)cc1N1CCN(c2cnccn2)CC1 | 3 | > 10 | EC50 (Hepatitis C virus [2]; [15]): > 10 µM
53 | CC(C)c1ccc(NC(=O)c2cccnc2)c(N2CCN(c3cncc(C4CC4)n3)CC2)c1 | 1 | 1 | EC50 (Hepatitis C virus [2]; huh-7): ND(toxic)
54 | CC(C)c1ccc(NC(=O)c2cccnc2)c(N2CCN(c3nccs3)CC2)c1 | 2.5 | > 50 | EC50 (Hepatitis C virus [2]; [15]): > 50 µM
55 | CSCc1nccc(N2CCN(c3cc(C(C)C)ccc3NC(=O)c3cccnc3C)CC2)n1 | 0.027 | 19 | EC50 (Hepatitis C virus [2]; [15]): 2.2 µM
56 | CC(C)c1ccc(NC(=O)c2cccnc2)c(N2CCN(C(=O)CN(C)C)CC2)c1 | > 200 | – | –
57 | Cc1cncc(N2CCN(c3cc(C(C)C)ccc3NC(=O)c3cccnc3)CC2)n1 | 0.5 | 23 | EC50 (Hepatitis C virus [2]; huh-7): ND(toxic)
58 | CC(C)c1ccc(NC(=O)c2cccnc2)c(N2CCN(C(=O)OC(C)(C)C)CC2)c1 | > 200 | – | –
59 | CNC(=O)c1c(-c2ccc(F)cc2)oc2cc(N(CCO)S(C)(=O)=O)c(C3CC3)cc12 [NESBUVIR] | – | – | Ratio IC50 (Hepatitis C virus [4]): 1.5; Ratio IC50 (Hepatitis C virus [5]): 1; inhibition [6]: inactive; Ratio IC50 (Hepatitis C virus [7]): 3; Ratio IC50 (Hepacivirus hominis [8]): 1; Ratio IC50 (Hepatitis C virus [9]): 50; Ratio IC50 (Hepacivirus hominis [10]): 6; Ratio IC50 (Hepatitis C virus [11]): 1; inhibition [12]: inactive; inhibition [13]: inactive; Ratio IC50 (Hepatitis C virus [14]): 1
60 | CC(C)c1ccc(NC(=O)c2cccnc2)c(N2CCN(c3cncc(-c4ccccc4)n3)CC2)c1 | 17 | – | –
